Assay results of several laboratories.
Compare with care: the assays were run in different laboratories.
Target: Mitogen-activated protein kinase 3 (MAPK3, Homo sapiens, UniProt P27361)

Cn1c2c(c3ccc(Cl)c(Cl)c31)C(C#N)C1(CCOCC1)NC2=O (stereo not shown)  ΔTm (thermal stability, DSF; 10 µM): 0.1 °C
COc1cc(Nc2cnc(C#N)c(O[C@H](C)CN(C)C)n2)ncc1-c1cnn(C)c1  remaining activity (enzyme activity, inhibitor, radiometric; 10 µM): 71%
N#CCCc1ccc2c(c1)-c1[nH]c3ccc([N+](=O)[O-])cc3c1CC(=O)N2  remaining signal (cell-free assay; 0.5 µM): 95.1%
CC(C)(C)C(=O)c1sc(NC2CCCCC2)nc1N  remaining activity (enzyme activity, inhibitor; 10 µM): 73%
O=C(Nc1cnn(-c2csc(C(=O)NC3COC3)c2)c1)Nc1c(F)cccc1Cl  remaining activity (enzyme activity, inhibitor; 5 µM): 92.4%
Cn1c2c(Cl)c(Cl)ccc2c2cn[nH]c(=O)c21  ΔTm (thermal stability, DSF; 10 µM): 0.1 °C
FC(F)(F)Oc1cccc(-c2cnc3ccc(-c4ccncc4)nn23)c1  activity vs control (enzyme activity, inhibitor, radiometric; 1 µM): 105%
N#CC1(c2ccccn2)CCN(Cc2cc(C(=O)N3CCCC3)c(=O)n3ccccc23)CC1  remaining binding (cell-free assay, competition with immobilised ligand; 1 µM): 91%
COc1cc(Nc2c(C#N)cnc3cc(OCCCN4CCN(C)CC4)c(OC)cc23)c(Cl)cc1Cl  remaining signal (cell-free assay; 0.5 µM): 98.9%
COc1ccc2c(c1)O[C@H](c1ccc(OC)c(OC)c1)C[C@@H]2NC(=O)C1(c2ccc3c(c2)OC(F)(F)O3)CC1  remaining binding (cell-free assay, competition with immobilised ligand; 1 µM): 100%
Cn1c2c(Cl)c(Cl)ccc2c2cc(N)[nH]c(=O)c21  ΔTm (thermal stability, DSF; 10 µM): -0.4 °C
Cc1nc(N2CC[C@@H](O)C2)ncc1-c1cc(C(F)(F)F)cc2[nH]ncc12  remaining binding (binding, competition with immobilised ligand; 1 µM): 100%
Cn1c2c(c3ccccc31)C(C#N)C(C)(C)NC2=O (stereo not shown)  ΔTm (thermal stability, DSF; 10 µM): -0.4 °C
Cc1cc(NC(=O)c2cccc(S(F)(F)(F)(F)F)c2)cc(-n2ccn3nc(-c4cccnc4)cc23)c1  remaining binding (cell-free assay, competition with immobilised ligand; 1 µM): 86.8%
O=C1Nc2ccc(Cl)cc2C1=Cc1cc(Cl)c(O)c(Cl)c1  remaining signal (cell-free assay; 0.5 µM): 88.2%
CCN1CCN(Cc2ccc(NC(=O)c3ccc(C)c(/C=C/c4cnc5[nH]ccc5c4OC)c3)cc2C(F)(F)F)CC1  inhibition (target engagement in cells, inhibitor, chemoproteomics; A-375; 5 µM): -26.3%
N#CC1c2c([nH]c3c(Cl)c(Cl)ccc23)C(=O)NC12CCCCC2 (racemic)  ΔTm (thermal stability, DSF; 10 µM): 0.1 °C
N#CC(=C(N)Sc1ccc(N)cc1)c1ccccc1C(F)(F)F  remaining signal (cell-free assay; 0.5 µM): 116%
CCN1CCN(Cc2ccc(NC(=O)c3ccc(C)c(Oc4ccnc5[nH]ccc45)c3)cc2C(F)(F)F)CC1  inhibition (target engagement in cells, inhibitor, chemoproteomics; A-375; 50 nM): -24.5%
Oc1cccc(-c2nc(N3CCOCC3)c3oc4ncccc4c3n2)c1  remaining activity (enzyme activity, inhibitor; 10 µM): 112%
Cc1cc(-n2nc(Cc3cc(F)cc(C(F)(F)F)c3)nc2C)ccc1C(N)=O  remaining binding (cell-free assay, competition with immobilised ligand; 1 µM): 100%
CC(C)(C)c1nc(-c2cccc(NS(=O)(=O)c3c(F)cccc3F)c2F)c(-c2ccnc(N)n2)s1  remaining activity (enzyme activity, inhibitor, radiometric; 1 µM): 92%
Cc1ccc(NC(=O)c2ccc(CN3CCN(C)CC3)cc2)cc1Nc1nc(-c2cccnc2)cs1  remaining signal (cell-free assay; 0.5 µM): 103%
CN1CCC2(CC1)NC(=O)c1c(c3ccc(Cl)c(Cl)c3n1C)C2C#N (racemic)  ΔTm (thermal stability, DSF; 10 µM): 0.3 °C
O=C(Nc1cccnn1)N1CCC(=Cc2cccc(Oc3ccc(C(F)(F)F)cn3)c2)CC1  remaining binding (cell-free assay, competition with immobilised ligand; 1 µM): 100%
Cc1sc(C(=O)NC2COC2)cc1-n1cc(NC(=O)Nc2c(F)cccc2Cl)cn1  remaining activity (enzyme activity, inhibitor; 10 µM): 107%
CC(C)(O)[C@H]1CC[C@H](Nc2ccc3ncc(-c4cccc(C(F)(F)F)c4)n3n2)CC1  remaining activity (enzyme activity, inhibitor; 1 µM): 94%
c1nc2c(Nc3ccc4c(c3)OCCO4)nc(Nc3ccc4c(c3)OCCO4)nc2[nH]1  activity vs control (enzyme activity, inhibitor; 10 µM): 94%
CCCS(=O)(=O)Nc1ccc(F)c(C(=O)c2c[nH]c3ncc(-c4ccc(Cl)cc4)cc23)c1F  inhibition (enzyme activity, inhibitor; 1 µM): < 20%
CNc1cccc2cc(C(=O)Nc3ccc(C(=O)O)cc3)c(=O)[nH]c12  inhibition (enzyme activity, inhibitor; 10 µM): 1.9%
CN(c1ccnc(CNc2nc(Nc3ccc4c(c3)CC(=O)N4)ncc2C(F)(F)F)n1)S(C)(=O)=O  remaining binding (cell-free assay, competition with immobilised ligand; 1 µM): 96%
COc1cc2ncnc(Nc3ccc(Oc4ccccc4)cc3C)c2cc1OC  inhibition (enzyme activity, inhibitor; 1 µM): 5%
Cn1c2c(c3ccc(Cl)c(Cl)c31)C(C#N)C1(CCCC1)NC2=O (stereo not shown)  ΔTm (thermal stability, DSF; 10 µM): -0.2 °C
CCC(=O)N[C@@H]1CC[C@H](C(=O)N(C)c2ccc(-c3nc4ccccc4o3)cc2)C1  remaining binding (cell-free assay, competition with immobilised ligand; 1 µM): 100%
